Screens: PubChem BioAssay, several laboratories
Shown is part of a subset that was picked to be rich in hits.
ROMK primary: modulators of human ROMK potassium channel; P48048; Tet-inducible ROMK, thallium flux fluorescence; actives lie on both sides; B-score at 10 µM; 2% of 130,000 active;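 active = signal ratio slope over the read window, or its plate-corrected B-score, at least 3 SD from the plate mean, either direction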;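 also: B-score of the F/F0 ratio slope over 7 to 12 s after thallium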
Target sequence (P48048 whole entry, looked up): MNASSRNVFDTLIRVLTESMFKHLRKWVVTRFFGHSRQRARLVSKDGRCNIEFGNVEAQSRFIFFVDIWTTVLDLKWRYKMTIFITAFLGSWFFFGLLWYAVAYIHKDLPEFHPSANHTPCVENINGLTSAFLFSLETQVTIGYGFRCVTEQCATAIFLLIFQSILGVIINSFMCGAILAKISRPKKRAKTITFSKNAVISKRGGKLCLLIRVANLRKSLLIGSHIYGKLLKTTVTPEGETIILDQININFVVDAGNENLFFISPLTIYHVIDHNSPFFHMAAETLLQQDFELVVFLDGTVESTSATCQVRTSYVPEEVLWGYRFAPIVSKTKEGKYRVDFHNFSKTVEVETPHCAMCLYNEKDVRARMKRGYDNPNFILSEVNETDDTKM
Biofilm kill mix: mixtures killing C. albicans biofilm; C. albicans biofilm persisters + clotrimazole, fluorescence viability; primary screen in compound mixtures of four per well; inhibition, % at 7.6 µM; 0.02% of 120,000 active; AID 1242;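 active = inhibition above 30.3% in the primary screen of four-compound pools, then above 30% when the compound was retested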;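 also: compounds exposed to preformed 24 h biofilms for 48 h; 0% = untreated biofilm control and 100% = clotrimazole plus chlorhexidine kill blank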
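Test system: C. albicans CAF4-2 wild-type biofilms; buffer or medium: RPMI/MOPS medium, pH 7.0; schedule: 24 h biofilm formation, then 48 h compound exposure, 37 °C; detection: Alamar Blue fluorescence; measure: percent inhibition of biofilm viability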
Starred values were filed as active, the others as inactive; / = no result shown.

SMILES	ROMK primary	Biofilm kill mix
Cc1[nH]n(-c2ccccc2)c(=O)c1N=Nc1nccs1	13*	/
CC(C)(C)S(=O)(=O)c1cnc(-c2ccc(Cl)cc2)nc1N	/	27
COC(=O)c1sc(-c2ccc(Cl)cc2)cc1NC(=O)CSCC(=O)O	0.019	30
Cc1cc(NC(=O)c2ccc(F)cc2)n(CCOC(=O)c2ccc(F)cc2)n1	/	7
CCCC1=NN2C(=N)/C(=C\c3cc(C)n(Cc4ccccc4)c3C)C(=O)N=C2S1	/	18
O=C(NC1CCCCC1)C1CCN(S(=O)(=O)c2cccs2)CC1	-0.057	/
CCCN(CCC)C(=O)CSc1nc2c(sc(=S)n2-c2ccc(OCC)cc2)c(=O)[nH]1	-1.1	12
CCOc1cccc(N2C(=O)CC(N3CCC(C(N)=O)(N4CCCCC4)CC3)C2=O)c1 (stereo unspecified)	-0.69	/
Fc1cnc(N2CCOCC2)nc1N1CCc2ccccc21	-2.8*	/
Cc1cc(CSc2ccccc2)ccc1NC(=O)c1ccc(C)c([N+](=O)[O-])c1	0.77	11
O=C(NCCc1ccccc1)N1c2ccccc2Sc2ccccc21	1.8*	/
CN1CCCNc2nc3ccccc3nc21	/	18
O=C(C(=C1NCCN1)n1cncn1)c1ccccc1	0.12	22
N#C/C(=C/c1ccc(-c2ccccc2)o1)c1nc(-c2cccs2)cs1	-5.3*	13
CC1=C(C)/C(=N\OS(=O)(=O)c2ccccc2)C=CC1=O	-4.3*	/
COC1=C/C(=C/c2c(N)n3nc(-c4ccc(C)cc4)sc3nc2=O)C=CC1=O	-1.6	32
COC(=O)c1cc(NC(=O)c2ccc(OC)cc2)c(=O)oc1C	0.78	9
Cc1noc(NS(=O)(=O)c2ccc(N/C=C\C(=O)c3ccccc3)cc2)c1C	/	5
O=C(Nc1nc(=O)c2ccccc2s1)c1ccccc1	3*	/
COc1cc2c3nnc(-c4ccc(F)cc4)c-3cn(Cc3ccccc3F)c2cc1OC	-4*	11
CC1=C(C(=O)OCC2CCCO2)C(c2coc3ccc(C)cc3c2=O)C2=C(CCCC2=O)N1 (stereo unspecified)	-0.0022	4
O=Nc1c(-c2ccccc2)cc2ccccn12	0.033	-3
CCC(=O)N(C)CCc1cc2c(c(OC)c1/C=N/NS(=O)(=O)c1ccc(C)cc1)OCO2	/	29
CCc1sc(/C=C(/C#N)C(N)=S)cc1[N+](=O)[O-]	-4.4*	-11
COc1ccc(C2C(C(=O)c3ccccc3)N3c4ccccc4C=CC3C2[N+](=O)[O-])cc1 (stereo unspecified)	-3.7*	9
SMILES	ROMK primary	Biofilm kill mix
S=c1[nH]cnc2scc(-c3ccccc3)c12	6.1*	13
Cn1cnc(NCc2ccccc2)c1[N+](=O)[O-]	/	13
CC(=O)c1cc(-c2ccccc2)n(CC(=O)N2CCCC2)c1C	0.055	14
Cc1cccc(OCc2nnc(SCC(=O)N3CCN(c4ccccc4)CC3)o2)c1C	/	14
O=S(=O)(NCC1NCCc2ccccc21)c1ccccc1 (stereo unspecified)	-0.31	17
O=C(CN1CC[n+]2c(-c3cccs3)csc21)c1ccc(-c2ccccc2)cc1	-5.6*	6
COc1cc(C2C(C#N)=C(C)NC3=C2C(=O)c2ccccc23)cc(OC)c1OC (stereo unspecified)	3.2*	/
CCCCn1c(SCC(=O)/C(C#N)=C(\C)N)nc2ccccc2c1=O	3*	12
CCOc1ccc(NC(=O)CCNS(=O)(=O)c2ccc(Br)s2)cc1	-0.79	/
OCCN1CCN(CC(O)COCC2COc3ccccc3O2)CC1 (stereo unspecified)	0.13	7
CN(C)c1ccc(/C=N\NC(=S)SCN2C(=O)C3CCC(C)(C2=O)C3(C)C)cc1 (stereo unspecified)	-0.48	13
CC(=O)c1ccc([C@H]2C[C@@]34CN(C(=O)OC(C)(C)C)S(=O)(=O)[C@H]3C[C@H]2O4)cc1	/	11
O=C(/C=C/c1ccc2c(c1)OCO2)NCCSCc1c(Cl)cccc1Cl	/	3
Cc1ccc(CNC(=O)CCC2CCCN(C(=O)c3ccc4c(c3)OCO4)C2)o1 (stereo unspecified)	-0.063	11
Cc1ccc(C(=O)OCC(=O)NC(C)C)cc1S(=O)(=O)N1CCOCC1	-0.22	-15
COc1ccccc1CCNC(=O)CSc1nnc2ccc(-c3ccncc3)nn12	-0.93	9
COc1ccccc1C1(CC(=O)N2CCOCC2)CCOC(C(C)C)C1 (stereo unspecified)	-0.097	/
CC(C)n1c(SCC(=O)Nc2ccccc2N2CCOCC2)nc2c1c(=O)n(C)c(=O)n2C	/	7
O=C(Nc1ccc2oc(-c3ccncc3)nc2c1)c1ccccc1	0.034	9
Cc1ccc(-c2nnc(Nc3ccc(C(=O)N(C)C)cc3)c3ccccc23)cc1S(=O)(=O)NC(C)(C)CO	/	15
CCOC(=O)/C(=C/c1ccc(N2CCC(c3ccccc3)=N2)cc1)C(C)=O	-3.4*	15
Cc1ccc2cc(/C=C3\N=C(c4ccccc4)OC3=O)c(N3CCOCC3)nc2c1	-5.9*	/
Cc1ccc(-n2[nH]c(C)c(/C=N/c3cccc(C)n3)c2=O)cc1	-0.56	14
S=c1[nH]cnc2sc(-c3ccccc3)cc12	7.7*	18
CCOc1ccc(/C=C2/SC(=O)NC2=S)cc1	4.4*	9
SMILES	ROMK primary	Biofilm kill mix
CC1=C(C(=O)OC(C)C)C(c2cncc(-c3ccc(F)cc3)c2)C(C#N)=C(N)O1 (stereo unspecified)	/	13
Cc1cccc(NC(=S)N(CCN(C)C)Cc2cc3cccc(C)c3[nH]c2=O)c1	-2.6	11
C=CCN(c1ccccc1)S(=O)(=O)c1cccc(C(=O)OCC(=O)NC2CC2)c1	-0.62	1
Cc1cc(/C=N/NC(=O)c2ccccc2F)c(C)n1-c1ccccc1	4.2*	9
COc1ccc2c(c1)SCC/C2=C\CN1C(=O)CCC1=O	-0.19	7
Cc1ccc(C(=O)NNC(=S)NC(=O)COc2ccccc2)cc1	6.6*	/
CCOC(=O)CSc1ccc2ccccc2n1	-0.15	7
O=C(Nc1ccccc1)OCc1ccccn1	2.6	/
CN(CC(=O)Nn1cnnc1)S(=O)(=O)c1cc(Cl)ccc1Cl	-0.067	/
COc1ccc(C(=O)NC(=S)NNC(=O)c2ccc3ccccc3n2)cc1	/	-5
O=C(COC(=O)/C=C/c1cccc(F)c1)Nc1ccccc1	-0.75	9
CC1C/C(=C\c2cccnc2)C(=O)/C(=C/c2cccnc2)C1 (stereo unspecified)	-6.1*	18
CN(CC(=O)NC1CCCc2ccccc21)C1CCCCC1 (stereo unspecified)	-0.87	10
CC(=O)c1c(N2CCN(Cc3ccccc3)CC2)[nH]c(-c2ccccc2)nc1=S	7.5*	/
S=C(Nc1ccc(Cl)c(Cl)c1)NC1CCN(Cc2ccccc2)CC1	/	-42
CCCCCc1cc(=O)oc2c(C(CCN3CCCCC3)c3ccc(OC)cc3)c(OC)cc(OC)c12 (stereo unspecified)	/	16
COc1c(S(=O)(=O)NCCCN2CCOCC2)ccc(Cl)c1Cl	/	15
COc1ccc(N=c2cc(-c3ccc(O)cc3)oc3ccccc23)cc1	/	9
Cc1cc(C(F)(F)F)n(-c2nc(C(=O)NN)cs2)n1	-0.099	21
CCCn1nc([N+](=O)[O-])c(C(C#N)c2nc3ccccc3o2)c(Cl)c1=O (stereo unspecified)	/	17
CC(=O)c1c(N2CCCC2)[nH]c(-c2ccccc2)nc1=S	4.8*	/
Oc1c(Br)cc2oc3c(c2c1CNCc1ccccc1)CCCC3	2.9*	/
